Source: PMC4543588 (European journal of medicinal chemistry, 2015)
Ends that are not written are not given here.

Assays:
water solubility = assay type: physicochemical
[1] = tested on: lysophosphatidic acid (LPA); assay: LPA levels in plasma of chronically treated DIO mice; assay type: in vivo, mouse; conditions: 1603 nmoles/kg; every 2 or 4 (NM4A) or 7 days (NM4-C16) for 21 days
In short: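 Ad libitum-fed male DIO C57BL/6 mice on a 60% kcal-fat diet (n=8/group) received s.c. vehicle or test compound in a phospholipid-based delivery system, 30 min before dark onset. Dosing was 1603 nmoles/kg every 2 or 4 days (2.2 mg/kg) or every 7 days (2.6 mg/kg) for 21 days. Plasma (100 μL) underwent solid-phase extraction and drying at 30–37 °C, then methanol reconstitution. 18:1, 18:2 and 20:4 LPA were quantified by LC-ESI-MS/MS.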

[2] = body distribution analysis in chronically treated DIO mice; assay type: in vivo, mouse; conditions: 2.2 mg/kg every 2 days for 28 days
In short: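 Male DIO C57BL/6 mice were given test compound chronically at 2.2 mg/kg (1603 nmoles/kg) every 2 days for 28 days, then killed. Organs and tissues were harvested, weighed and homogenised in 4 volumes of DMSO/ACN (1:1) with 0.1% TFA, then spun 10 min at 13000 rpm. Supernatants were analysed by triple-quadrupole LC/MS with a methylated analog as internal standard.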

[3] = s.c. injection ref 39; cited from earlier work
human NMU2 = human NMU2 (Homo sapiens, UniProt Q9GZQ4); assay: cellular calcium signaling assay, HEK293 cells expressing recombinant human NMU2; assay type: cell-based
human NMU2, sequence (Q9GZQ4 whole entry): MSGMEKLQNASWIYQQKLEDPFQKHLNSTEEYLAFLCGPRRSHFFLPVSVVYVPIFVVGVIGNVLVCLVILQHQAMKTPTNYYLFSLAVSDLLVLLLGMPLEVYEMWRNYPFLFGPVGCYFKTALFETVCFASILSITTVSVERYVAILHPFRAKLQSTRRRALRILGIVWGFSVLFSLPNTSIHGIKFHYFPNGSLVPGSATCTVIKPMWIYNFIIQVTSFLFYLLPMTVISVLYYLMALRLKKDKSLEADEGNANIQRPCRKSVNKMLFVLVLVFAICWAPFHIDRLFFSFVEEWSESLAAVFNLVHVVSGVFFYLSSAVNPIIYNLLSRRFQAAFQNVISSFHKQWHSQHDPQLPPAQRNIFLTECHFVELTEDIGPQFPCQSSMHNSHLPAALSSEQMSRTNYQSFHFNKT
In short: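 HEK293 cells stably expressing human NMU2 were grown to ~90% confluence on poly-D-lysine, loaded 45 min at 37 °C with 2 μM fluo-4-AM in Krebs'-HEPES-BSA (pH 7.4), then equilibrated 5 min. After ligand addition, fluorescence (ex 485/em 520 nm) was read at 0.5 s intervals. Maximal [Ca2+]i change was fitted by four-parameter logistic for EC50. Emax given as % hNmU Emax; mean ± SEM, n≥4.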

human NMU1 = biological target: T1, human NMU1 (Homo sapiens, UniProt Q9HB89); assay: cellular calcium signaling assay, HEK293 cells expressing recombinant human NMU1; assay type: cell-based
T1 sequence (Q9HB89 1-426): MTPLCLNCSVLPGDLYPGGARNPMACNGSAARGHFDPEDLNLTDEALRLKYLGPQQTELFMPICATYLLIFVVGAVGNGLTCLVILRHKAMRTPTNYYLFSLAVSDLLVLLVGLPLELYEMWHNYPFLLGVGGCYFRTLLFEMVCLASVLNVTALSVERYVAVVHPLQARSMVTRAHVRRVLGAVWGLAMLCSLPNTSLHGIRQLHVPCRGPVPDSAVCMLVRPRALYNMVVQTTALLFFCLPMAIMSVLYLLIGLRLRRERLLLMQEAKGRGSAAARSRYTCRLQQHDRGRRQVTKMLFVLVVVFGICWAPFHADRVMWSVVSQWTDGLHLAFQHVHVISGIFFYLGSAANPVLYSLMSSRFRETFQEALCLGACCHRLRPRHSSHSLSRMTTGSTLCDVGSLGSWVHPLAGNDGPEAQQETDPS
In short: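 HEK293 cells stably expressing human NMU1, grown to ~90% confluence on poly-D-lysine, loaded 45 min at 37 °C with 2 μM fluo-4-AM in Krebs'-HEPES/0.1% BSA (pH 7.4), then equilibrated 5 min. Ligand added; fluorescence (ex 485/em 520 nm) read every 0.5 s. […] Four-parameter logistic fit gave EC50; Emax as % hNmU; n≥4.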

[4] = cited from earlier work

| Compound | NMU2 Emax at 10 μM as % hNmU Emax (human NMU2) [% hNmU Emax] | NMU1 Emax at 10 μM as % hNmU Emax (human NMU1) [% hNmU Emax] | other results |
| --- | --- | --- | --- |
| CCCCCCCCCCCCCCCCNC(=O)CNCC(=O)NC(C)(C)C(=O)N[C@@H](Cc1ccccc1)C(=O)N[C@@H](CC(C)C)C(=O)N[C@@H](Cc1ccccc1)C(=O)N[C@@H](CCCNC(=N)N)C(=O)N1CCC[C@H]1C(=O)N[C@@H](CCCNC(=N)N)C(=O)N[C@@H](CC(N)=O)C(N)=O [NM4A, Ida^NHPal-Aib -FL- Phe -Arg- Pro-R-Asn] | – | – | water solubility (water solubility): limited water solubility; plasma levels of LPA [1]: does not increase plasma levels of LPA; body distribution [2]: highest content of NM4A was detected in the plasma |
| NmU: endogenous peptide neuromedin U (FRVDEEFQSPFASQSRGYFLFRPRN-NH2; ends and bridges not checked; UniProt P48645 142-166, looked up) | – | – | half-life after subcutaneous (s.c.) injection [3]: less than 5 min |
| Pal-Aib -FL- Phe -Arg- Pro-R-Asn-Aib [NM6] | 60.7±12.1 | 40.6±2.2 | – |
| X(C-Ahx -FL- Phe -Arg- Oic-R-Asn-Ahx-C) [NM12] | 70.0±6.0 | 30.00±6.0 | – |
| X(C-Ahx -FL- Phe -Arg- Pro-R-Asn-Ahx-C) [NM11] | 60.6±11.6 | 33.7±0.2 | – |
| semaglutide | – | – | plasma half-life [4]: 160 h |

Continued, in another order:

| NMU2 Emax at 10 μM as % hNmU Emax (human NMU2) [% hNmU Emax] | NMU1 Emax at 10 μM as % hNmU Emax (human NMU1) [% hNmU Emax] | Compound | other results |
| --- | --- | --- | --- |
| 15.2±3.8 | 19.1±1.2 | Pal-Aib -FL- N^MeF -Arg- Pro-R-N^MeN [NM32] | – |
| 67.0±16.5 | 22.9±3.8 | Pal-Aib -FL- N^MeF -Arg- Pro-R-N^MeN [NM35] | – |
| 17.9±1.5 | 13.8±2.0 | Pal-Aib -FL- Phe-N^MeR- Pro-R-N^MeN [NM31] | – |
| 18.4±3.2 | 19.6±3.2 | Pal-Aib -FL- Phe-N^MeR- Pro-R-N^MeN [NM34] | – |
| 19.2±2.0 | 20.6±1.9 | Pal-Aib -FL- α^MeF -Arg- Pro-R-N^MeN [NM33] | – |
| 28.6±7.9 | 15.9±6.6 | Pal-Aib -FL- α^MeF -Arg- Pro-R-N^MeN [NM36] | – |
| 39.3±8.8 | 60.4±13.8 | X(C-Ahx -FL- Phe -Arg- Tic-R-Asn-Ahx-C) [NM13] | – |
